Reference: ChEMBL document CHEMBL4219028, “Development of Protein Degradation Inducers of Androgen Receptor by Conjugation of Androgen Receptor Ligands and Inhibitor of Apoptosis Protein Ligands” (J Med Chem, 2018)
Blank lines part the entries; values can stand above or below the molecule they belong to. Calls of active or inactive are those of the source. The calls are words filed in the database; no cut-off is given here.

How the values were obtained:
[1] = target: T1, Androgen receptor/Baculoviral IAP repeat-containing protein 2 (Homo sapiens, UniProt P10275+Q13490); test: Induction of AR/cIAP1 interaction in human 22Rv1 cells assessed as ubiquitin proteasome system mediated androgen receptor protein degradation at 1 to 3 uM after 6 hrs by Western blot analysis; format: cell-based
Method in brief: (§1)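 22Rv1 cells were treated with compound, or with separate ligands (30 μM or 3 μM each), for 6 h. Lysates in SDS buffer (0.1 M Tris pH 8.0, 1% SDS) were normalized by BCA, run on SDS-PAGE and immunoblotted. AR/GAPDH ratio was normalized to vehicle as 100. DC50 is the concentration giving 50% AR reduction; means ± SD, n = 3; t-test against vehicle.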
Target sequence in this assay (Q13490 whole entry, looked up, one chain of several): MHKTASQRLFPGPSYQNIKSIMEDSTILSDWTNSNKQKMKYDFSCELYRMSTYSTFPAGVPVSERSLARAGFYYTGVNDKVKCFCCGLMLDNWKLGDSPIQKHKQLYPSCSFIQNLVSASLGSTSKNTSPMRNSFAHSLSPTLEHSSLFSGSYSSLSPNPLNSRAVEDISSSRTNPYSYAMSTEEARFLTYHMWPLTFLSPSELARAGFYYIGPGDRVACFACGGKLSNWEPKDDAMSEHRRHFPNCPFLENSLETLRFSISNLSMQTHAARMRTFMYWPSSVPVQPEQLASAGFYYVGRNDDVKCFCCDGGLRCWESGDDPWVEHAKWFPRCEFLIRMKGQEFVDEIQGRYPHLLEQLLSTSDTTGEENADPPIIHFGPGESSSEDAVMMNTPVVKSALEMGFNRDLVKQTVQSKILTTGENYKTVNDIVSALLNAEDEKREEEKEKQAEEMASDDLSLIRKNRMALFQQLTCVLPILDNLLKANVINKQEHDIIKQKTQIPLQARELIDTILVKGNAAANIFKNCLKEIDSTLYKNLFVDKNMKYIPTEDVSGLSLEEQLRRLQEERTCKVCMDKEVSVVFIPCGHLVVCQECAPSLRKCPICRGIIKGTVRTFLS

[2] = target: T1, Androgen receptor/Baculoviral IAP repeat-containing protein 2; test: Induction of AR/cIAP1 interaction in human 22Rv1 cells assessed as ubiquitin proteasome system mediated androgen receptor protein degradation by Western blot analysis
Target sequence in this assay (Q13490 whole entry, one chain of several): as the sequence (Q13490 whole entry, looked up, one chain of several) above

[3] = target: T2, Androgen receptor (Homo sapiens, UniProt P10275); test: Displacement of [17-alpha-methyl-H-3] mibolerone from wild-type androgen receptor (unknown origin) expressed in human Freestyle293F cells measured after 3 hrs; format: cell-based
T2 sequence (P10275 whole entry): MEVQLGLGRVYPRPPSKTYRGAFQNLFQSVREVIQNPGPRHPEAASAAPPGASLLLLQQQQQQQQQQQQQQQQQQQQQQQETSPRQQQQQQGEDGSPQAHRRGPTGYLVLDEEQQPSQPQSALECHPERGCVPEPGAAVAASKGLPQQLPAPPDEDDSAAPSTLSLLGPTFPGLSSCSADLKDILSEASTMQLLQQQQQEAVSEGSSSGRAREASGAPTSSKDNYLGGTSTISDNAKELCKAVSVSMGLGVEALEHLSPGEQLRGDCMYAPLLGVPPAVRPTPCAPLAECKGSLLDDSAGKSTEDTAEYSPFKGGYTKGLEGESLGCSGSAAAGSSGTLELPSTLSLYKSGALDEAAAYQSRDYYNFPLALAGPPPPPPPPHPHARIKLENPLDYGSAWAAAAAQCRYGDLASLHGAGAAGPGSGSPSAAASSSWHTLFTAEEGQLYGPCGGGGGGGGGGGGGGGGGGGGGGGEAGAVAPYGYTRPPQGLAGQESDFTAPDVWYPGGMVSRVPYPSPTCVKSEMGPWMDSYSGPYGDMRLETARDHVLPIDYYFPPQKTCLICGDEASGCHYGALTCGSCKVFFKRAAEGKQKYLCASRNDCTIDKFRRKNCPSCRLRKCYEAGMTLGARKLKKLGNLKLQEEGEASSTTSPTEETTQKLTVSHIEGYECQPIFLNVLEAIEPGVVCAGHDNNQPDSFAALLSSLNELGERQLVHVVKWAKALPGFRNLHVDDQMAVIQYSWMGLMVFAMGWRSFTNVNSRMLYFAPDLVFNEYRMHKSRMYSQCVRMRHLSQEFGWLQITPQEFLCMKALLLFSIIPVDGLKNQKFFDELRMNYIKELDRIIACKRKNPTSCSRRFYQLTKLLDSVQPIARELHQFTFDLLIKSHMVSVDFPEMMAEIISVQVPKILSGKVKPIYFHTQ
Method in brief: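 Wild-type AR was expressed in FreeStyle293F cells (pcDNA3.1, 48 h, 37 °C, 8% CO2). Cells were lysed in TEGM buffer (pH 7.2, molybdate, DTT) by freeze–thaw, and the supernatant from 228,000g spin was used. Lysate was incubated with 3 nM (final) [3H]mibolerone plus compound at 4 °C for 3 h. Bound and free were separated by dextran/charcoal and bound counts gave % inhibition; IC50 from three experiments.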

[4] = target: T2, Androgen receptor; test: Binding affinity to androgen receptor (unknown origin)
Method in brief: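 Wild-type AR expressed by transfection of FreeStyle293F cells (48 h shaking at 37 °C), then lysed by freeze-thaw in TEGM buffer (pH 7.2, molybdate, DTT). Cleared lysate incubated with [3H]mibolerone (final 3 nM) plus test compound at 4 °C for 3 h. Bound and free separated by dextran/charcoal, bound counted, and % inhibition calculated. IC50 taken from three separate experiments.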

[5] = target: T1, Androgen receptor/Baculoviral IAP repeat-containing protein 2; test: Induction of AR/cIAP1 interaction in human 22Rv1 cells assessed as ubiquitin proteasome system mediated androgen receptor protein degradation at 3 uM in presence of 1-benzyl-4-(4-cyanophenyl)-2,5-dimethyl-1H-pyrrole-3-carbonitrile after 6 hrs by Western blot analysis; format: cell-based; method in brief: as §1
Target sequence in this assay (Q13490 whole entry, looked up, one chain of several): as the sequence (Q13490 whole entry, looked up, one chain of several) above

[6] = target: T1, Androgen receptor/Baculoviral IAP repeat-containing protein 2; test: Induction of AR/cIAP1 interaction in human 22Rv1 cells assessed as ubiquitin proteasome system mediated androgen receptor protein degradation after 6 hrs by Western blot analysis; format: cell-based; method in brief: as §1
Target sequence in this assay (Q13490 whole entry, looked up, one chain of several): as the sequence (Q13490 whole entry, looked up, one chain of several) above

[7] = target: T1, Androgen receptor/Baculoviral IAP repeat-containing protein 2; test: Induction of AR/cIAP1 interaction in human 22Rv1 cells assessed as ubiquitin proteasome system mediated androgen receptor protein degradation at 30 uM after 6 hrs by Western blot analysis; format: cell-based; method in brief: as §1
Target sequence in this assay (Q13490 whole entry, looked up, one chain of several): as the sequence (Q13490 whole entry, looked up, one chain of several) above

[8] = target: T1, Androgen receptor/Baculoviral IAP repeat-containing protein 2; test: Induction of AR/cIAP1 interaction in human 22Rv1 cells assessed as ubiquitin proteasome system mediated androgen receptor protein degradation at 3 uM after 6 hrs by Western blot analysis; format: cell-based; method in brief: as §1
Target sequence in this assay (Q13490 whole entry, looked up, one chain of several): as the sequence (Q13490 whole entry, looked up, one chain of several) above

[9] = target: T1, Androgen receptor/Baculoviral IAP repeat-containing protein 2; test: Induction of AR/cIAP1 interaction in human 22Rv1 cells assessed as ubiquitin proteasome system mediated androgen receptor protein degradation at 30 uM in presence of methyl (2S)-2-(((2S,3R)-3-amino-2-hydroxy-4-phenylbutanoyl)amino)-4-methylpentanoate after 6 hrs by Western blot analysis; format: cell-based; method in brief: as §1
Target sequence in this assay (Q13490 whole entry, looked up, one chain of several): as the sequence (Q13490 whole entry, looked up, one chain of several) above

[10] = target: T1, Androgen receptor/Baculoviral IAP repeat-containing protein 2; test: Induction of AR/cIAP1 interaction in human 22Rv1 cells assessed as ubiquitin proteasome system mediated androgen receptor protein degradation at 3 uM in presence of N-((1S)-1-Cyclohexyl-2-((2S)-2-(4-(3-methoxybenzoyl)-1,3-thiazol-2-yl)pyrrolidin-1-yl)-2-oxoethyl)-N2-methyl-L-alaninamide after 6 hrs by Western blot analysis; format: cell-based; method in brief: as §1

SMILES: CN[C@@H](C)C(=O)N[C@H](C(=O)N1CCC[C@H]1c1nc(C(=O)c2cccc(OCCOCCOCCOCCCc3ccc(Cn4c(C)c(C#N)c(-c5ccc(C#N)cc5)c4C)cc3)c2)cs1)C1CCCCC1
- Activity [1]: Active

SMILES: Cc1nn(-c2ccc(C#N)cc2Cl)c(C)c1Cc1ccc(C(=O)NCCOCCOCCOCCNC(=O)[C@H](CC(C)C)NC(=O)[C@@H](O)[C@H](N)Cc2ccccc2)cc1
- DC50 [2]: > 30000 nM
- IC50 [3]: > 10000 nM

SMILES: Cc1c(C#N)c(-c2ccc(C#N)cc2)c(C)n1Cc1ccc(C(=O)O)cc1
- IC50 [4]: 1.4 nM

SMILES: CN[C@@H](C)C(=O)N[C@H](C(=O)N1CCC[C@H]1c1nc(C(=O)c2cccc(OC)c2)cs1)C1CCCCC1
- Activity [5]: inactive

SMILES: Cc1c(C#N)c(-c2ccc(C#N)cc2)c(C)n1Cc1ccc(C(=O)NCCOCCOCCOCCNC(=O)[C@H](CC(C)C)NC(=O)[C@@H](O)[C@H](N)Cc2ccccc2)cc1
- MED [6]: 30 µM
- Activity [7]: Active
- DC50 [2]: 21600 nM
- IC50 [3]: 27 nM

SMILES: Cc1nn(-c2ccc(C#N)c(Cl)c2)c(C)c1CCc1ccc(C(=O)O)cc1
- IC50 [4]: 53 nM

SMILES: Cc1nn(-c2ccc(C#N)c(Cl)c2)c(C)c1CCc1ccc(C(=O)NCCOCCOCCOCCNC(=O)[C@H](CC(C)C)NC(=O)[C@@H](O)[C@H](N)Cc2ccccc2)cc1
- DC50 [2]: 20500 nM
- IC50 [3]: 190 nM

SMILES: Cc1c(C#N)c(-c2ccc(C#N)cc2)c(C)n1Cc1ccccc1
- Activity [9]: inactive
- Activity [10]: inactive

SMILES: CN[C@@H](C)C(=O)N[C@H](C(=O)N1CCC[C@H]1c1nc(C(=O)c2cccc(OCCOCCOCCNC(=O)c3ccc(Cn4c(C)c(C#N)c(-c5ccc(C#N)cc5)c4C)cc3)c2)cs1)C1CCCCC1
- MED [6]: 3 µM
- Activity [1]: Active

SMILES: CN[C@@H](C)C(=O)N[C@H](C(=O)N1CCC[C@H]1c1nc(C(=O)c2cccc(OCCOCCOCCOCCOc3cccc(Cn4c(C)c(C#N)c(-c5ccc(C#N)cc5)c4C)c3)c2)cs1)C1CCCCC1
- Activity [1]: Active

SMILES: CC(C)C[C@H](NC(=O)[C@@H](O)[C@H](N)Cc1ccccc1)C(=O)NCCOCCOCCOCCNC(=O)c1ccc(S(=O)(=O)CC(C)(O)C(=O)Nc2ccc(C#N)c(C(F)(F)F)c2)cc1 (some centres undefined)
- DC50 [2]: > 30000 nM
- IC50 [3]: 1100 nM

SMILES: CN[C@@H](C)C(=O)N[C@H](C(=O)N1CCC[C@H]1C(=O)N[C@H](C(=O)NCCOCCOCCOCCNC(=O)c1ccc(Cn2c(C)c(C#N)c(-c3ccc(C#N)cc3)c2C)cc1)C(c1ccccc1)c1ccccc1)C1CCCCC1
- MED [6]: 20 µM

SMILES: Cc1nn(-c2ccc(C#N)c(C(F)(F)F)c2)c(C)c1Cc1ccc(C(=O)NCCOCCOCCOCCNC(=O)[C@H](CC(C)C)NC(=O)[C@@H](O)[C@H](N)Cc2ccccc2)cc1
- DC50 [2]: 11700 nM
- IC50 [3]: 190 nM

Continued, values first:

- Activity [1]: inactive
SMILES: CN[C@@H](C)C(=O)N[C@H](C(=O)N1CCC[C@H]1c1nc(C(=O)c2cccc(OCCOc3cccc(OCCOc4ccc(Cn5c(C)c(C#N)c(-c6ccc(C#N)cc6)c5C)cc4)c3)c2)cs1)C1CCCCC1

- Activity [8]: Active
SMILES: CN[C@@H](C)C(=O)N[C@H](C(=O)N1CCC[C@H]1c1nc(C(=O)c2cccc(OCCOCCOCCOCCOCCOc3ccc(Cn4c(C)c(C#N)c(-c5ccc(C#N)cc5)c4C)cc3)c2)cs1)C1CCCCC1

- Activity [1]: inactive
SMILES: CN[C@@H](C)C(=O)N[C@H](C(=O)N1CCC[C@H]1c1nc(C(=O)c2cccc(OCCOCCOCCOCCOc3ccccc3Cn3c(C)c(C#N)c(-c4ccc(C#N)cc4)c3C)c2)cs1)C1CCCCC1

- Activity [1]: Active
SMILES: CN[C@@H](C)C(=O)N[C@H](C(=O)N1CCC[C@H]1c1nc(C(=O)c2cccc(OCCOCCOCCOCC#Cc3ccc(Cn4c(C)c(C#N)c(-c5ccc(C#N)cc5)c4C)cc3)c2)cs1)C1CCCCC1

- Activity [1]: inactive
SMILES: CN[C@@H](C)C(=O)N[C@H](C(=O)N1CCC[C@H]1c1nc(C(=O)c2cccc(OCCOc3ccc(OCCOc4ccc(Cn5c(C)c(C#N)c(-c6ccc(C#N)cc6)c5C)cc4)cc3)c2)cs1)C1CCCCC1

- Activity [8]: Active
SMILES: CN[C@@H](C)C(=O)N[C@H](C(=O)N1CCC[C@H]1c1nc(C(=O)c2cccc(OCCOCCOCCOc3ccc(Cn4c(C)c(C#N)c(-c5ccc(C#N)cc5)c4C)cc3)c2)cs1)C1CCCCC1

- Activity [1]: inactive
SMILES: CN[C@@H](C)C(=O)N[C@H](C(=O)N1CCC[C@H]1c1nc(C(=O)c2cccc(OCCOc3ccccc3OCCOc3ccc(Cn4c(C)c(C#N)c(-c5ccc(C#N)cc5)c4C)cc3)c2)cs1)C1CCCCC1
